A selection: hits, their analogues and other compounds. The true share with any hit is near 9.6%.
TNAP inh no acc = TNAP (human) inhibition, acceptor-free conditions; P05186; purified TNAP, CDP-star luminescence, 30 min; inhibition, % at 20 µM; 200,000 compounds, 0.26% hits; AID 1012;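 active = tissue-nonspecific alkaline phosphatase inhibition above about 50% at 20 µM in the single-dose screen, limit read from the data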;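 also: 0% = DMSO negative control and 100% = EDTA positive control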
TNAP act hiacc = TNAP (human) activation, high acceptor; activation factor at 20 µM; purified TNAP, CDP-star luminescence, 1 M DEA, 30 min; active compounds read high; 0 = EDTA background, 1 = DMSO-only activity; 200,000 tested, under 10 active; AID 1136;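 active = activation factor at least 2 at 20 µM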
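Control set: EDTA negative control, DMSO positive control / Assay system: human TNAP / Quantity: TNAP 1/800 final / Evaluation: TNAP activation factor scaled between EDTA and DMSO control wells / Measured by: luminescent substrate turnover signal / Compound dosing: one dose, 20 µM / Times: 30 min enzyme reaction at room temperature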
Lmaj promast = reduces viability of Leishmania major promastigotes; resazurin fluorescence viability; inhibition, % at 10 µM; 200,000 compounds, 9% hits; AID 1063; in the data active = inhibition above about 50%;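 also: promastigotes grown with compound for 44 hours at 28 °C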
TNAP inh hiacc = TNAP (human) inhibition, high acceptor; inhibition, % at 20 µM; P05186; 200,000 compounds, 0.03% hits; AID 1135; purified TNAP, CDP-star luminescence, 1 M DEA;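 active = over 50% inhibition of tissue-nonspecific alkaline phosphatase at 20 µM in the single-dose screen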;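 also: plate controls were DMSO wells for no effect and EDTA-quenched wells as full inhibition for full effect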
HCT116 PTEN-null = growth suppressors of cells with PTEN tumor suppressor deletion; HCT116 PTEN-null viability, CellTiter-Glo, 60 h; active compounds read low; viability, % at 10 µM; 140,000 compounds, 1.2% hits;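 active = viability at or below a set limit, 4 SD under the median of all tested compounds, cut at about 3.7% in these data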;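 also: PTEN knockout HCT116 line with beta catenin targeted HCT116 as companion control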
HCT116 bCat-KO = beta-catenin-lacking colon tumor cell growth suppression | HCT116 beta-catenin knockout viability, CellTiter-Glo, 60 h; active compounds read low | viability, % at 10 µM | 140,000 compounds, 1.5% hits;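 active = viability at or under a set limit, the compound median less 4 SD, cut at about 6% in these data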;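 also: 0% = Hyamine 1622 control at 20 µM and 100% = untreated cell control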
Lmaj promast 1uM = L. major promastigote growth inhibition, 1 uM repeat. shares compounds with Lmaj promast. resazurin fluorescence, 48 h. inhibition, % at 1 µM. 1,100 compounds, 13% hits. AID 1258;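 active = inhibition above about 50% in both repeat tests, limit read from the data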
* = called active by the depositor; nt = not tested or not shown.

SMILES | TNAP inh no acc | TNAP act hiacc | Lmaj promast | TNAP inh hiacc | HCT116 PTEN-null | HCT116 bCat-KO | Lmaj promast 1uM
COc1ccc(CC(=O)NC(C)c2nnc(SCC(=O)c3ccc(Br)cc3)n2C)cc1 (stereo not given) | -7.8 | 1 | 74.8* | -4.7 | 99.5 | 80.1 | -3.9
C=CCOc1ccc2ccccc2c1/C=N/O | -18.3 | 1 | 51.1* | -2.7 | 88.9 | 90.1 | 0.7
CCSC1=N/C(=C\c2cccc(F)c2)C(=O)S1 | -8.9 | 1 | 59.6* | 0.6 | 102.8 | 91.5 | -16.4
Cc1noc(C)c1C1(O)CCCCCCCCCCC1 | -0.3 | 1 | 18.7 | -2.7 | 97.7 | 91.0 | nt
O=C(c1cccc(S(=O)(=O)N2CCc3ccccc32)c1)N1CCN(c2ccccn2)CC1 | -12.0 | 1.1 | 21.5 | -5.0 | nt | nt | nt
O=C(Cn1cnc([N+](=O)[O-])c1)Nc1cc(Oc2ccc(Cl)cc2Cl)cc([N+](=O)[O-])c1 | 0.7 | 1 | 99.8* | 0.3 | 5.3 | 7.6 | 62.1*
CC1(C)OC(c2ccccc2)=C/C(=C/C=N/NC(=O)c2ccncc2)O1 | 32.2 | 0.8 | 7.2 | 22.5 | nt | nt | nt

Screening results from PubChem BioAssay.
